In ChEMBL document CHEMBL3865796, “Novel (2,6-difluorophenyl)(2-(phenylamino)pyrimidin-4-yl)methanones with restricted conformation as potent non-nucleoside reverse transcriptase inhibitors against HIV-1” (Eur J Med Chem, 2016):

Tests used:
[1] = Inhibition of wild type HIV-1 3B reverse transcriptase infected in human MT4 cells assessed as inhibition of viral replication after 5 days by cell titer glo based luciferase reporter gene assay; conditions: Human immunodeficiency virus 1, 3B, MT4, 120 h
[2] = Selectivity index, ratio of CC50 for human MT4 cells to EC50 for wild type HIV-1 3B reverse transcriptase infected in human MT4 cells; assay type: toxicity, cell-based; conditions: read-out: Ratio CC50/EC50
[3] = Cytotoxicity against human MT4 cells assessed as decrease in cell viability after 5 days by cell titer glo based luciferase reporter gene assay; assay type: toxicity
Procedure, shortened: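 Mock-infected MT-4 cells (pre-treated with RPMI) in complete RPMI (10% FBS, 1% P/S) received 1:3 serial DMSO dilutions of compound, further diluted 200-fold into medium, in a 384-well format. Incubated 5 days at 37 °C in a humidified incubator. Viability was read as CellTiter-Glo luminescence. CC50 is the concentration giving a 50% fall in signal, from a sigmoidal dose-response fit.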

[4] = Inhibition of wild type HIV-1 3B reverse transcriptase infected in human MT4 cells assessed as inhibition of virus-induced cytopathic effect after 5 days incubation by Cell Titer Glo luminescence assay; conditions: Human immunodeficiency virus 1, 3B

SMILES	EC50 [1] [µM]	selectivity ratio [2]	CC50 at 120 h [3] [µM]	EC50 [4] [µM]
N#Cc1ccc(Nc2nc(C(=O)c3ccc(C#N)cc3)ncc2Br)cc1	27.7	> 2.06	> 57	
COc1cc(F)c(C(=O)c2nc(Nc3ccc(C#N)cc3Br)ncc2Br)c(F)c1	18.9	> 3.02	> 57	
N#Cc1ccc(Nc2nccc(C(=O)c3ccc(C#N)cc3)n2)cc1	4.5	> 12.7	> 57	
N#Cc1ccc(C(=O)c2nccc(Cl)n2)cc1	> 57	< 0.29	16.5	
COc1cc(F)c(C(=O)c2ccnc(Cl)n2)c(F)c1	> 57	1	> 57	
O=C(c1ccnc(Cl)n1)c1c(F)cc(Br)cc1F	> 57	1	> 57	
N#Cc1ccc(Nc2ccnc(C(O)c3ccc(C#N)cc3)n2)cc1 (stereo not given)	> 57	1	> 57	
COc1ccc(C(=O)c2nc(Nc3ccc(C#N)cc3)ncc2Br)cc1	> 57	< 0.04	2.45	
COc1cc(F)c(C(=O)c2ccnc(Nc3ccc(C#N)cc3)n2)c(F)c1	0.004	> 14200	> 57	
COc1ccc(C(=O)c2ccnc(Nc3ccc(C#N)cc3)n2)cc1	0.814	> 70	> 57	0.239
N#Cc1ccc(Nc2ccnc(C(=O)c3ccc(C#N)cc3)n2)cc1	43	> 1.33	> 57	
N#Cc1cc(F)c(C(=O)c2ccnc(Cl)n2)c(F)c1	> 57	< 0.54	30.5	
O=C(c1ccnc(Cl)n1)c1c(F)cc(F)cc1F	> 57	< 0.7	40.1	
COc1ccc(C(=O)c2ccnc(Cl)n2)cc1	> 57	< 0.69	39.6	
COc1cc(F)c(C(=O)c2nc(Nc3ccc(C#N)cc3)ncc2Br)c(F)c1	0.069	561	38.7	
N#Cc1ccc(Nc2cc(F)c(C(=O)c3ccnc(Nc4ccc(C#N)cc4)n3)c(F)c2)cc1	0.31	167	51.9	
N#Cc1ccc(C(=O)c2ccnc(Cl)n2)cc1	> 57	< 0.56	31.9	
N#Cc1ccc(Nc2ncc(Br)c(C(=O)c3ccc(C#N)cc3)n2)cc1	7.4	> 7.7	> 57	
N#Cc1ccc(Nc2ncc(Br)c(C(=O)c3c(F)cc(O)cc3F)n2)cc1	> 57	1	> 57	
N#Cc1ccc(Nc2nccc(C(=O)c3c(F)cc(F)cc3F)n2)cc1	0.034	> 1680	> 57	
N#Cc1ccc(Nc2nccc(C(O)c3ccc(C#N)cc3)n2)cc1 (stereo not given)	3.7	> 15.4	> 57	
N#Cc1ccc(Nc2nccc(C(=O)c3c(F)cc(C#N)cc3F)n2)cc1	0.051	> 1120	> 57	
O=C1Nc2ccc(Cl)cc2[C@@](C#CC2CC2)(C(F)(F)F)O1 [EFAVIRENZ]	0.001		20.6	
Cc1cc(C#N)cc(C)c1Oc1nc(Nc2ccc(C#N)cc2)nc(N)c1Br [ETRAVIRINE]			5.88	
